Consider eight molecules from ChEMBL document CHEMBL1142542, “Synthesis, mechanistic studies, and anti-proliferative activity of glutathione/glutathione S-transferase-activated nitric oxide prodrugs” (Bioorg Med Chem, 2008).

SMILES strings stand for the structures. Where only a bound is given, the exact number is not on record here.

The IC50 is the concentration that gives 50% inhibition. A lower IC50 goes with greater potency.

The target of data set [1] is T1, Glutathione S-transferase A1 (Homo sapiens) (UniProt P08263).
T1 sequence (whole entry): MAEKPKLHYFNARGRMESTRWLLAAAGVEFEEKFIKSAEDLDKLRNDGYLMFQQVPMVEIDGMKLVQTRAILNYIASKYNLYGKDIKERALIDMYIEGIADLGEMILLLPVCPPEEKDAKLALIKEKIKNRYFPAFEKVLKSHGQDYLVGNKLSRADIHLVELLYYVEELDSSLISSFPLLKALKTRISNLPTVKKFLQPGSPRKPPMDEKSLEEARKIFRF
Description: Specific activity of human recombinant Glutathione S-transferase A1 at 50 uM by spectrophotometric analysis in presence of glutathione relative to O2-(2,4-dinitrophenyl) 1-[(4-ethoxycarbonyl)piperazin-1-yl]diazen-1-ium-1,2-diolate. In outline: (§1)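 Reaction of 1 mL held 0.1 M phosphate buffer pH 7.4, 1 mM GSH, 50 μM compound and a catalytic amount of GST. GSTA1-1 and GSTM1-1 were purified recombinant enzymes; GSTP1-1 was purified in-house. Enzymes were first checked for activity with CDNB. Reaction started by adding compound, and the absorbance decrease at its maximum was followed at 37 °C. Specific activity came from the change in extinction coefficient.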

In data set [2] the target is T2, Glutathione S-transferase Mu 1 (Homo sapiens) (UniProt P09488).
T2 sequence (whole entry): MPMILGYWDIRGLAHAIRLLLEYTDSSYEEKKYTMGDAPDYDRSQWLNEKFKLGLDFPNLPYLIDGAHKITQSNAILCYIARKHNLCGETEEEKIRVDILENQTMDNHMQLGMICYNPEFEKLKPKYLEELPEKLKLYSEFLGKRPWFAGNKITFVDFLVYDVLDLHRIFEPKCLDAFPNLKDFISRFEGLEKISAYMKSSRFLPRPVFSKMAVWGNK
Description: Specific activity of human recombinant Glutathione S-transferase Mu 1 at 50 uM by spectrophotometric analysis in presence of glutathione relative to O2-(2,4-dinitrophenyl) 1-[(4-ethoxycarbonyl)piperazin-1-yl]diazen-1-ium-1,2-diolate. In outline:
as §1

Data set [3] in a line: Chemical stability assessed as half life in 0.1 M phosphate buffer at 33 uM at pH 7.4 in presence of glutathione. The class given is physicochemical. Particulars: gsh, pH 7.4, 33 µM.
In data set [4] the target is T1, Glutathione S-transferase A1 (Homo sapiens). The experiment in a line: Specific activity of human recombinant Glutathione S-transferase A1 at 50 uM by spectrophotometric analysis in presence of glutathione. A digest of the protocol: as §1
In data set [5] the test system is A549. The experiment in a line: Antiproliferative activity against human A549 cells after 72 hrs by MTT assay. Particulars: A549, 72 h. The format is functional, cell-based. In outline:
(§2)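 MTT (CellTiter 96) proliferation assay. Seeded at 10⁴ per well and grown 24 h, then given rising compound concentrations in PBS (from 10 mM DMSO stocks) for 72 h. Six repeats per concentration, at least two independent experiments; IC50 reported.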

Data set [6] can be described thus: Antiproliferative activity against human H441 cells after 72 hrs by MTT assay. The format is functional, cell-based. Particulars: NCI-H441, 72 h. On the technique in general: Tetrazolium dyes change colour on reduction, which living cells bring about.
Data set [7] addresses Glutathione S-transferase P (Homo sapiens) (UniProt P09211). The experiment in a line: Specific activity of human Glutathione S-transferase P at 50 uM by spectrophotometric analysis in presence of glutathione relative to O2-(2,4-dinitrophenyl) 1-[(4-ethoxycarbonyl)piperazin-1-yl]diazen-1-ium-1,2-diolate. A digest of the protocol: as §1
Data set [8] addresses T2, Glutathione S-transferase Mu 1 (Homo sapiens). The experiment in a line: Specific activity of human recombinant Glutathione S-transferase Mu 1 at 50 uM by spectrophotometric analysis in presence of glutathione. A digest of the protocol:
as §1

Data set [9] in a line: Stability assessed as nitric oxide release in 0.1 M phosphate buffer at pH 7.4 at 100 to 150 nM measured per mole in presence of glutathione by chemiluminescence analysis. The format is physicochemical.
For data set [10], the system named is PC-3. Description: Antiproliferative activity against human PC-3 cells after 72 hrs by MTT assay. The class given is functional, cell-based. Particulars: PC-3, 72 h. In outline: as §2
In data set [11] the test system is U-937. Description: Antiproliferative activity against human U937 cells after 72 hrs by MTT assay. The format is functional, cell-based. Particulars: U-937, 72 h. A digest of the protocol:
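Cells seeded at 10⁴ per well and grown 24 h, then exposed 72 h to increasing drug concentrations diluted in PBS from 10 mM DMSO stocks. Growth read by MTT assay. Six repeats per concentration, at least two independent experiments; IC50 reported.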

Data set [12] is described as follows: Antiproliferative activity against human HCT 116 cells after 72 hrs by MTT assay. Particulars: HCT-116, 72 h. The class given is functional, cell-based.
For data set [13], the system named is HL-60. Description: Antiproliferative activity against human HL-60 cells after 72 hrs by MTT assay. The format is functional, cell-based. Particulars: HL-60, 72 h. In outline: as §2
In data set [14] the test system is HCT-15. The experiment in a line: Antiproliferative activity against human HCT-15 cells after 72 hrs by MTT assay. The class given is functional, cell-based. Particulars: HCT-15, 72 h.
For data set [15], the target named is Glutathione S-transferase P (Homo sapiens) (UniProt P09211). Description: Specific activity of human Glutathione S-transferase P at 50 uM by spectrophotometric analysis in presence of glutathione. In outline:
as §1

Data set [16] relates to Caco-2. The experiment in a line: Antiproliferative activity against human Caco-2 cells after 72 hrs by MTT assay. The format is functional, cell-based. Particulars: Caco-2, 72 h.
Data set [17] deals with OVCAR-3. Description: Antiproliferative activity against human OVCAR-3 cells after 72 hrs by MTT assay. The format is functional, cell-based. Particulars: OVCAR-3, 72 h.
Data set [18] relates to TK-10. Description: Antiproliferative activity against human TK-10 cells after 72 hrs by MTT assay. The class given is functional, cell-based. Particulars: TK-10, 72 h.
A short description of data set [19]: Antiproliferative activity against human UO-30 cells after 72 hrs by MTT assay. Particulars: UO-30, 72 h. The class given is functional, cell-based.
The nature of data set [20]: Antiproliferative activity against human 786O cells after 72 hrs by MTT assay. The format is functional, cell-based. Particulars: 786-0, 72 h.
A short description of data set [21]: Antiproliferative activity against HREpC cells after 72 hrs by MTT assay. The format is cell-based. Particulars: Homo sapiens. In outline: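 Seeded at 10⁴ per well and grown 24 h before dosing. Compounds came from 10 mM DMSO stocks and were diluted in PBS to increasing concentrations. Exposure was 72 h, with MTT growth read-out. Six repeats per concentration, at least two independent experiments; IC50.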

Data set [22] relates to OVCAR-5. The experiment in a line: Antiproliferative activity against human OVCAR5 cells after 72 hrs by MTT assay. The format is functional, cell-based. Particulars: OVCAR-5, 72 h.
A short description of data set [23]: Antiproliferative activity against human H1395 cells after 72 hrs by MTT assay. Particulars: NCI-H1395, 72 h. The format is functional, cell-based.
For data set [24], the system named is HT-29. The experiment in a line: Antiproliferative activity against human HT-29 cells after 72 hrs by MTT assay. The format is functional, cell-based. Particulars: HT-29, 72 h.
Data set [25] is described as follows: Antiproliferative activity against human BJ-5ta cells after 72 hrs by MTT assay. Particulars: hTERT-BJ. The class given is cell-based. In outline:
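10⁴ cells per well, allowed 24 h growth, then exposed 72 h to increasing concentrations added in PBS from 10 mM DMSO stocks. MTT proliferation read-out. Each concentration in six repeats, at least two independent experiments; IC50.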

Data set [26] in a line: Antiproliferative activity against human H838 cells after 72 hrs by MTT assay. The format is functional, cell-based. Particulars: NCI-H838, 72 h.

Glutathione S-transferase P (Homo sapiens), sequence (P09211 2-210 limits assumed): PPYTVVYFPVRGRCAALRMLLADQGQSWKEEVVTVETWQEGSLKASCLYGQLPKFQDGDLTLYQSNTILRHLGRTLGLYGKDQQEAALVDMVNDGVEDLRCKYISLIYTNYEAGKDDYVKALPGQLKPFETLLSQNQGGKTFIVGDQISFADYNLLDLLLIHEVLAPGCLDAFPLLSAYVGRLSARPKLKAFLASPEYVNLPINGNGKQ

For the molecule `CCCOC(=O)N1CCN(/[N+]([O-])=N/Oc2ccc([N+](=O)[O-])cc2[N+](=O)[O-])CC1`, the Activity worked out at 0.89 in data set [1]; 1 in [2]; 59 µmol/min/mg in data set [4]; 0.88 in [7]; 126 µmol/min/mg in [8]; 2 mol/mol in [9]. For the same molecule, the Activity in [15] turned out to be 1.2 µmol/min/mg. In addition, the t1/2 in data set [3] is on record as 27 min. The IC50 in data set [5] turned out to be 2.4 µM; in data set [6], 2.4 µM; in data set [10], 2 µM; in data set [11] it was 0.7 µM; in data set [12], 1.5 µM; in [13], 1.4 µM. The same molecule gave an IC50 in data set [14] of 1.3 µM.
As for `CCOC(=O)N1CCN(/[N+]([O-])=N/Oc2ccc([N+](=O)[O-])cc2[N+](=O)[O-])C(C)C1` (stereo unspecified), the Activity in [1] was 0.71; in data set [2], 0.87; in data set [4], 47 µmol/min/mg; in data set [7], 0.65; in data set [8] it was 110 µmol/min/mg; in data set [15] it was 0.88 µmol/min/mg.
For the molecule `CCOC(=O)N1CCN(/[N+]([O-])=N/Oc2ccc([N+](=O)[O-])cc2[N+](=O)[O-])CC1C` (stereo unspecified), the Activity in data set [1] was 0.84; in data set [2] it was 0.89; in data set [4], 55.5 µmol/min/mg; in [7], 0.85; in data set [8], 112 µmol/min/mg; in data set [15], 1.15 µmol/min/mg.
As for `CCOC(=O)N1CCN(/[N+]([O-])=N/Oc2ccc([N+](=O)[O-])cc2[N+](=O)[O-])CC1`, the IC50 in data set [16] turned out to be 2.6 µM; in data set [17] it was 0.8 µM; in data set [18], 0.5 µM; in data set [5] it was 1.5 µM; in data set [19], 0.9 µM; in [20], 0.8 µM. The IC50 in data set [6] came to 1 µM; in [21], 11.3 µM; in [22], 1 µM; in data set [23], 0.8 µM; in [10], 1.1 µM; in data set [11], 0.3 µM. Besides, the IC50 stood at 0.8 µM in data set [24]; 10 µM in [25]; 0.7 µM in data set [12]; 0.2 µM in data set [13]; 0.6 µM in [14]; 4.3 µM in data set [26]. Further, the Activity came out at 1 in data set [1]; 1 in data set [2]; 66.3 µmol/min/mg in data set [4]; 1 in [7]; 126 µmol/min/mg in data set [8]; 1.7 mol/mol in data set [9]. The Activity in data set [15] was 1.36 µmol/min/mg.
In the case of `CCOC(=O)N1CCCN(/[N+]([O-])=N/Oc2ccc([N+](=O)[O-])cc2[N+](=O)[O-])CC1`, the Activity worked out at 0.25 in data set [1]; 0.3 in data set [2]; 16.8 µmol/min/mg in [4]; 0.12 in data set [7]; 38 µmol/min/mg in [8]; 0.16 µmol/min/mg in [15].
Take `CCOC(=O)N1C(C)CN(/[N+]([O-])=N/Oc2ccc([N+](=O)[O-])cc2[N+](=O)[O-])CC1C` (stereo unspecified): the Activity is 1.06 in data set [1]; 1.36 in data set [2]; 70.3 µmol/min/mg in data set [4]; 0.86 in [7]; 172 µmol/min/mg in data set [8]; 1.75 mol/mol in [9]. Moreover, in data set [15], the Activity was found to be 1.17 µmol/min/mg. For the same molecule, the IC50 in [17] was 4.9 µM; in [5], over 10 µM; in data set [6], 8.1 µM; in data set [10], over 10 µM; in data set [11], 4.9 µM; in data set [12] it was 9.5 µM. For the same molecule, the IC50 in data set [13] was found to be 4.7 µM; in data set [14] it was 8.2 µM. For the same molecule, the t1/2 in data set [3] is reported as 26 min.
For the molecule `COC(=O)N1CCN(/[N+]([O-])=N/Oc2ccc([N+](=O)[O-])cc2[N+](=O)[O-])CC1`, the Activity in [1] came to 0.68; in [2] it was 0.81; in [4] it was 45.1 µmol/min/mg; in data set [7], 0.72; in [8], 102 µmol/min/mg; in data set [15] it was 0.98 µmol/min/mg.
As to `CCOC(=O)N1CC(C)N(/[N+]([O-])=N/Oc2ccc([N+](=O)[O-])cc2[N+](=O)[O-])CC1C` (stereo unspecified), the Activity in data set [1] was determined as 0.27; in [2], 0.39; in data set [4] it was 17.6 µmol/min/mg; in data set [7], 0.1; in [8], 49 µmol/min/mg; in data set [15], 0.14 µmol/min/mg.
